# Screens (PubChem)
# Env fusion inh = HIV envelope-mediated fusion inhibition; actives 1.1% (n = 360,000); AID 651610; inhibition, % at 12.3 µM; HeLa-JRFL Env/CEM21 cell fusion, luciferase;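 active means mean replicate inhibition score of at least 50 and every replicate individually at or above 50; inconclusive means only one of the two criteria met; inactive means mean below 50 and not all replicates reaching 50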
# PglD inh = PglD (C. jejuni) enzyme inhibition | purified PglD enzyme, DTNB colorimetric CoA detection | inhibition, % at 12.5 µM | actives 0.098% (n = 360,000) | AID 602405; in the data active means inhibition above about 16%, passing the limit was not always enough; inconclusive means no clear call, values can overlap the other calls
# rRNA inh HTS = inhibits bacterial ribosomal RNA function over humanized ribosomes. E. coli WT GFP vs humanized-ribosome RFP mutants, fluorescence, 24 h; active compounds read low; DMSO median 0, no signal -100. GFP signal change (wild-type ribosome), % (no concentration beside the values). actives 1.6% (n = 350,000). AID 720706;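 active means significant combined selectivity score with lowered wild-type GFP, culture density cut under 30%, mutant RFP and density less affected; inactive means any of these conditions unmet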
# FN deposition inh = fibronectin deposition inhibition. AH1F fibroblasts, Alexa488-fibronectin deposition fluorescence, overnight. inhibition, % at 12.6 µM. actives 0.086% (n = 350,000);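 active means mean inhibition across replicates of 30% or more, regardless of how many single replicates reach that level; inconclusive means mean under 30% yet at least half of replicates reach 30%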
#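 Material: AH1F fibroblast monolayer depositing Alexa488-labelled fibronectin into matrix / Amount: 10000 AH1F cells per well / Signal: fluorescence 485/525 nm / Medium: DMEM, 2% serum / Compound: single dose, pinned / Incubation: 1 h cell adhesion before compound, then overnight fibronectin incubation / Reagent: Alexa488-FN, 24 nM final / Read-out: inhibition of fibronectin deposition signal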
# PGC1a acetyl inh = PGC1a acetylation modulation, inhibitor mode | actives 0.17% (n = 350,000) | AID 651687 | U2OS PGC1a acetylation, AlphaScreen anti-acetyl-lysine; with virally co-expressed GCN5 acetyltransferase | inhibition, % at 15.6 µM;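 active means every replicate shows inhibition of at least 40%; inconclusive means mean inhibition at least 40% but some replicate below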
# DENV2 CPE = inhibitors of DENV2 cytopathic effect. DENV2-infected cells, cytopathic effect rescue, plate reader. AID 651640. actives 1.7% (n = 350,000). CPE inhibition, % at 9.99 µM; in the data active means CPE inhibition above about 20%, passing the limit was not always enough; inconclusive means no clear call, values can overlap the other calls; tested in BHK-21 cells
# AID977621 = growth inhibition of wild-type GFP E. coli, dose response, H69 mutant RFP, cherry-pick; shares compounds with rRNA inh HTS; E. coli wild-type GFP strain growth, fluorescence, 24 h; activity change, negative = inhibition at 50 µM; 1,900 tested, under 10 active; AID 977621;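 active means Wild-type ribosome reporter drop at least double the humanized mutant ribosome reporter drop, growth loss under a set limit; inconclusive means no clear call, values can overlap the other calls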;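 further: wild-type GFP and H69 mutant RFP strains grown together 50/50 in each well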
# AID977628 = growth of wild-type and h24-humanized E. coli strains – h24 mutant RFP vs wild-type GFP, cherry-pick, dose response | 1,900 tested, under 10 active | activity change, negative = inhibition at 50 µM | shares compounds with rRNA inh HTS | AID 977628 | E. coli WT GFP strain growth, fluorescence, 24 h;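 active means compound lowering the normal-ribosome reporter at least twice as much as the humanized-ribosome reporter, growth loss under a set limit; inconclusive means no clear call, values can overlap the other calls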;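 further: wild-type GFP and h24 humanized RFP strains co-cultured 1 to 1 per well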
# Numbers stand for hits; n = inactive; u = inconclusive; x = no result shown; ! = not confirmed by another sample. Rows were chosen to be rich in hits. Some 3.5% of all compounds tested hit in one or more screens of this group.
SMILES,Env fusion inh,PglD inh,rRNA inh HTS,FN deposition inh,PGC1a acetyl inh,DENV2 CPE,AID977621,AID977628
C[C@@H]1CCCCO[C@@H](CN(C)C)[C@H](C)CN([C@H](C)CO)C(=O)c2cc(NC(=O)Nc3cccc4ccccc34)ccc2O1,n,n,n,x,n,n,n,u
O=C(COC(=O)c1ccccc1O)NCCC1=CCCCC1,n,x,-21.8,n,n,n,n,u
Cc1ccc(-c2n[nH]c(S(C)(=O)=O)c2C#N)cc1,n,x,-21,n,x,n,n,u
CC(NC(=O)C12CC3CC(C)(CC(C)(C3)C1)C2)c1ccncc1 (centres undefined),64.8,n,-23.6,n,n,n,n,n
COc1cccc(NC(=O)N2CC(=O)N3[C@H](CO)[C@H](c4ccc(C#CC5CCCCC5)cc4)[C@H]3C2)c1,x,x,n,x,n,n,x,x
c1ccc2oc(SCc3nc4ccccc4s3)nc2c1,x,x,x,x,n,x,x,x
O=C(c1ccc(N2CCCCC2)c([N+](=O)[O-])c1)N1CCN(c2ccccn2)CC1,n,n,-21.1,n,n,n,x,u
COc1ccc(NC(=O)Nc2ccc3c(c2)C(=O)N([C@H](C)CO)C[C@@H](C)[C@@H](CN(C)C(=O)NC2CCCCC2)OCCCC[C@H](C)O3)cc1,n,n,n,x,n,n,x,x
CCC(=O)N1CCC2(CC1)CN[C@@H](CO)c1c2c2ccc(OC)cc2n1C,x,x,n,x,n,u,x,x
O=C(CN1CCCCC1)n1c2ccccc2c2ccccc21,n,n,-24,n,n,n,n,n
C[C@H]1CN([C@@H](C)CO)C(=O)c2cc(-c3cccnc3)cnc2O[C@@H]1CN(C)C(=O)c1ccccc1F,n,n,n,x,n,n,x,x
C[C@@H]1CCCCO[C@@H](CN(C)Cc2ccc3c(c2)OCO3)[C@H](C)CN([C@@H](C)CO)C(=O)c2cc(NC(=O)CCC(F)(F)F)ccc2O1,n,n,n,x,n,n,x,x
CCOC(=O)c1csc(NC(=O)CC2CCCC2)n1,n,x,-20,n,n,n,n,x
CCn1nc(C)cc1C(=O)N1CCCC(C(=O)c2ccc3ccccc3c2)C1 (centres undefined),n,x,-20,n,n,n,n,x
O=C(COc1cccc(Cl)c1)N/N=C\c1cc2ccccc2nc1Cl,n,n,x,x,n,x,x,x
CN(C)C(=O)c1cccc(-c2ccccc2[C@H]2[C@@H](CO)N(C(=O)C3CC3)[C@H]2C#N)c1,x,x,n,n,n,n,x,x
COc1ccc(NC(=O)N2C[C@H](O)COC[C@H]3O[C@H](CC(=O)N4CCOCC4)CC[C@@H]32)cc1,x,n,n,n,n,n,x,x
Nc1ccn([C@H]2C[C@H](O)[C@@H](CO)O2)c(=O)n1,n,n,x,n,n,n,x,x
CCS(=O)(=O)N1CCN(c2ccc([N+](=O)[O-])c(NCC3CCCO3)c2)CC1 (centres undefined),n,x,-21,n,n,n,n,n
COc1cccc(NC2=Nc3cccc4cccc2c34)c1,n,n,-34,n,x,n,n,x
CC(=O)c1ccc(N2CCN(C(=O)C3CCN(S(=O)(=O)c4ccc5c(c4)CC(C)N5C(C)=O)CC3)CC2)cc1 (centres undefined),n,n,-19,n,n,n,n,x
CCOC(=O)Cc1csc(SCC(=O)Nc2cc(C)ccc2OC)n1,n,x,-24.1,n,x,n,x,u
Cc1c(CNCCc2ccc(Cl)cc2)c(C(=O)O)c(C)n1Cc1ccccc1,n,x,n,n,n,n,x,x
Cc1ccccc1CSc1nnc(-c2ccncc2)o1,n,n,-19,n,x,n,x,u
Cc1ccnc(NS(=O)(=O)c2ccc(NC(=O)c3ccc4c(c3)OCCO4)cc2)n1,n,x,-23,n,x,n,n,n
SMILES,Env fusion inh,PglD inh,rRNA inh HTS,FN deposition inh,PGC1a acetyl inh,DENV2 CPE,AID977621,AID977628
COC(=O)c1ccc([C@H]2C=C(C(=O)O)O[C@@H](OCCCCO)C2)cc1,n,n,x,x,n,n,x,x
Cc1noc(C)c1NC(=O)Nc1ccc2c(c1)C(=O)N([C@H](C)CO)C[C@H](C)[C@@H](CN(C)C(=O)Nc1ccc3c(c1)OCO3)OCCCC[C@H](C)O2,n,n,n,n,n,n,n,u
Oc1ccccc1Oc1ncc(Br)c(Cl)n1,n,n,-25,n,n,n,x,n
COc1ccc(CN2C(=O)NC(C)(c3ccc(C)cc3)C2=O)cc1F (centres undefined),n,n,-22,n,n,n,n,u
O=C(Nc1ccc2c(c1)[C@@H]1C[C@H](CC(=O)N3CCOCC3)O[C@H](CO)[C@@H]1O2)NC1CCCCC1,n,n,n,n,n,n,x,x
C[C@@H]1CN([C@@H](C)CO)C(=O)c2cc(-c3cccc(F)c3)cnc2O[C@H]1CN(C)C(=O)Nc1cc(F)ccc1F,n,n,n,n,n,n,x,x
O=C1NC(CCc2ccccc2)C(=O)N1Cc1cccc2ccccc12 (centres undefined),n,x,-21,n,x,n,n,x
Cc1ccc(S(=O)(=O)NCC[C@@H]2CC[C@@H](NC(=O)c3cccnc3)[C@@H](CO)O2)cc1,n,n,n,n,n,n,x,x
COc1cc(NC(=O)CSc2nc(C)cs2)cc(OC)c1,x,n,-29.6,x,n,n,n,x
COc1ccc(/C=C(\NC(=O)c2ccccc2)C(=O)N2CCN(C)CC2)cc1,n,n,n,n,x,n,x,x
COc1cccc(C#Cc2ccc3c(c2)[C@H]2[C@H](CCN2S(=O)(=O)c2ccccc2)[C@H](CO)N3)c1,x,n,n,n,n,n,x,x
CCCNC(=O)N1[C@@H](C#N)[C@H](c2ccc(-c3cccnc3)cc2)[C@@H]1CO,n,n,n,n,n,n,x,x
COc1ccccc1CNc1ccc([N+](=O)[O-])cc1C,n,x,n,n,n,n,x,x
CN(C)CCCNC(=O)C[C@H]1C=C[C@@H](NC(=O)c2ccccc2F)[C@H](CO)O1,n,n,n,n,n,n,x,x
COC(=O)c1cn(C(=O)c2ccc(OC)cc2)c2ccccc12,n,n,-26,n,n,n,n,n
CN(C)S(=O)(=O)N1CCN(c2ccccc2Cl)CC1,x,n,-21.4,x,n,n,n,n
